# Results published in ChEMBL document CHEMBL1138222, “9-Benzylidene-naphtho[2,3-b]thiophen-4-ones as novel antimicrotubule agents-synthesis, antiproliferative activity, and inhibition of tubulin polymerization” (J Med Chem, 2006).
# Calls of active or inactive are those of the source. The rule behind the calls is not given here.
# Tests used:
# K562 [1] = test: Cell cycle arrest in K562 cells by accumulation at G2/M phase at 0.1 uM; assay type: functional, Homo sapiens
# In short: (§1)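 K562 leukaemia cells were exposed to compound for 24 h at 37 °C, pelleted, and washed in PBS. They were fixed in ice-cold 70% ethanol for 30 min at 4 °C. Staining was 30 min in the dark with propidium iodide (0.2 mg/mL) plus RNase (2 mg/mL) in PBS. DNA content was measured by flow cytometry with 488 nm argon laser excitation.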
# L1210 [2] = test: Antiproliferative activity against L1210 cells by XTT assay after 48 hrs; assay type: functional, cell-based; details: Mus musculus, L1210, 48 h
# In short: (§2)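 Tumour cell lines were seeded at 1 × 10^3 to 8 × 10^4 cells/well for logarithmic growth and exposed to a concentration series for 48 h. Proliferation was read as cellular metabolic activity by XTT. IC50 came from dose-response curves by nonlinear regression, with at least two replicates.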
# P388 [3] = test: Inhibition of P388 cells growth subcutaneously implanted in CD2F1 mouse at 25 mg/kg, ip after 7 days; assay type: functional, organism-based; parameters: dose 25 mg/kg
# In short: (§3)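 Female CD2F1 mice aged 5-6 weeks received ~1 mm3 P388 tumour fragments subcutaneously on day 0. Dosing was intraperitoneal at 0.1 mL/10 g on days 5, 12 and 19, at 100, 50 or 25 mg/kg; controls received DMSO vehicle. Body weight and subcutaneous tumour growth were recorded three times per week.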
# Tubulin (Homo sapiens) [4] = target: T1, Tubulin (Homo sapiens) (UniProt P68371+Q9H4B7+P0DPH7+P68366+Q13509+Q71U36+P04350+Q3ZCM7+P07437+P68363+Q9BQE3+Q6PEY2+Q13885+Q9BVA1+Q9BUF5); test: Displacement of [3H]colchicine from tubulin by SPA assay; assay type: protein-complex assay
# [5] = Cell cycle arrest in KB/HeLa cells by accumulation at S phase at 100 nM; assay type: functional, cell-based; details: Homo sapiens
# In short: (§4)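 Subconfluent KB/HeLa cells were treated with a concentration series for 24 h at 37 °C, then detached and fixed in 70% ethanol. DNA was stained with propidium iodide alongside RNase digestion and measured by flow cytometry. Phase fractions came from cell-cycle modelling software, and IC50 from nonlinear regression.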
# [6] = Cell cycle arrest in KB/HeLa cells by accumulation at G2/M phase at 1 nM; assay type: functional, cell-based; details: Homo sapiens; in short: as §4
# SF-268 = test: Antiproliferative activity against SF268 cells by XTT assay after 48 hrs; assay type: functional, cell-based; details: Homo sapiens, SF-268, 48 h; in short: as §2
# cells = details: Rattus norvegicus, LT12, 48 h
# RKO [7] = test: Antiproliferative activity against RKO cells by XTT assay after 48 hrs; assay type: functional, cell-based; details: Homo sapiens
# In short: (§5)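 RKO colon adenocarcinoma cells carry an ecdysone-inducible p27kip1 vector. On day 1 they were plated with 3 µM ponasterone A (induced, 2 × 10^4 cells/well) or without it (not induced, 6 × 10^3 cells/well) and held 24 h at 37 °C. Compound or DMSO control was then added for 48 h at 37 °C, followed by a standard XTT read-out.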
# [8] = Cell cycle arrest in KB/HeLa cells by accumulation at S phase at 316 nM; assay type: functional, cell-based; details: Homo sapiens; in short: as §4
# Mus musculus [9] = test: Increase in survival of CD2F1 mouse subcutaneously implanted with P388 cells at 25 mg/kg after 21 days; assay type: functional; details: route intraperitoneal
# [10] = Cell cycle arrest in KB/HeLa cells by accumulation at S phase at 31.6 nM; assay type: functional, cell-based; details: Homo sapiens; in short: as §4
# [11] = Antiproliferative activity against KB/HeLa cells by XTT assay after 48 hrs; assay type: functional, cell-based; details: Homo sapiens; in short: as §2
# Mus musculus [12] = test: Increase in survival of CD2F1 mouse subcutaneously implanted with P388 cells at 50 mg/kg after 21 days; assay type: functional; details: route intraperitoneal
# RKO [13] = test: Antiproliferative activity against RKO cells with ectopic-induced p27kip1-expression by XTT assay after 48 hrs; assay type: functional, cell-based; details: Homo sapiens; in short: as §5
# P388 [14] = test: Antiproliferative activity against P388 cells by XTT assay after 48 hrs; assay type: functional, cell-based; details: Mus musculus, P388, 48 h; in short: as §2
# [15] = Cell cycle arrest in KB/HeLa cells by accumulation at G1 phase at 0.3 nM; assay type: functional, cell-based; details: Homo sapiens; in short: as §4
# [16] = Cell cycle arrest in KB/HeLa cells by accumulation at G2/M phase at 0.3 nM; assay type: functional, cell-based; details: Homo sapiens; in short: as §4
# [17] = Cell cycle arrest in KB/HeLa cells by accumulation at G2/M phase at 100 nM; assay type: functional, cell-based; details: Homo sapiens; in short: as §4
# [18] = Cell cycle arrest in KB/HeLa cells by accumulation at G2/M phase at 10 nM; assay type: functional, cell-based; details: Homo sapiens; in short: as §4
# Tubulin (Homo sapiens) [19] = target: T1, Tubulin (Homo sapiens); test: Displacement of [3H]paclitaxel from tubulin by SPA assay; assay type: protein-complex assay
# [20] = Cell cycle arrest in KB/HeLa cells by accumulation at G1 phase at 3.16 nM; assay type: functional, cell-based; details: Homo sapiens; in short: as §4
# P388 [21] = test: Inhibition of P388 cells growth subcutaneously implanted in CD2F1 mouse at 50 mg/kg, ip between 9 to 14 days; assay type: functional, organism-based; parameters: dose 50 mg/kg; in short: as §3
# [22] = Cell cycle arrest in KB/HeLa cells by accumulation at G2/M phase; assay type: functional, cell-based; details: Homo sapiens; in short: as §4
# Mus musculus [23] = test: Increase in survival of CD2F1 mouse subcutaneously implanted with P388 cells at 100 mg/kg after 21 days; assay type: functional; details: route intraperitoneal
# [24] = Cell cycle arrest in KB/HeLa cells by accumulation at G2/M phase at 0.1 nM; assay type: functional, cell-based; details: Homo sapiens; in short: as §4
# Tubulin = Tubulin (Sus scrofa, UniProt P02554+P02550); test: Inhibition of tubulin polymerization in porcine brain
# K562 [25] = test: Antiproliferative activity against human K562 cell line; assay type: functional, cell-based
# P388 [26] = test: Antiproliferative activity against P388 ADR cells by XTT assay after 48 hrs; assay type: functional, cell-based; details: Mus musculus, P388, 48 h; in short: as §2
# [27] = Cell cycle arrest in KB/HeLa cells by accumulation at G1 phase at 316 nM; assay type: functional, cell-based; details: Homo sapiens; in short: as §4
# [28] = Cell cycle arrest in KB/HeLa cells by accumulation at S phase at 1 nM; assay type: functional, cell-based; details: Homo sapiens; in short: as §4
# NCI-H460 = test: Antiproliferative activity against NCI-H460 cells by XTT assay after 48 hrs; assay type: functional, cell-based; details: Homo sapiens, NCI-H460, 48 h; in short: as §2
# SK-OV-3 = test: Antiproliferative activity against SKOV3 cells by XTT assay after 48 hrs; assay type: functional, cell-based; details: Homo sapiens, SK-OV-3, 48 h; in short: as §2
# [29] = Cell cycle arrest in KB/HeLa cells by accumulation at G2/M phase at 316 nM; assay type: functional, cell-based; details: Homo sapiens; in short: as §4
# [30] = Cell cycle arrest in KB/HeLa cells by accumulation at S phase at 10 nM; assay type: functional, cell-based; details: Homo sapiens; in short: as §4
# [31] = Cell cycle arrest in KB/HeLa cells by accumulation at G1 phase at 100 nM; assay type: functional, cell-based; details: Homo sapiens; in short: as §4
# [32] = Cell cycle arrest in KB/HeLa cells by accumulation at S phase at 3.16 nM; assay type: functional, cell-based; details: Homo sapiens; in short: as §4
# [33] = Cell cycle arrest in KB/HeLa cells by accumulation at G2/M phase at 31.6 nM; assay type: functional, cell-based; details: Homo sapiens; in short: as §4
# K562 [34] = test: Cell cycle arrest in K562 cells by accumulation at G2/M phase at 0.06 uM; assay type: functional, Homo sapiens; in short: as §1
# MDR = test: Antiproliferative activity against LT12 MDR cells by XTT assay after 48 hrs; assay type: functional, cell-based; details: Rattus norvegicus; in short: as §2
# [35] = Cell cycle arrest in KB/HeLa cells by accumulation at G1 phase at 0.1 nM; assay type: functional, cell-based; details: Homo sapiens; in short: as §4
# [36] = Cell cycle arrest in KB/HeLa cells by accumulation at G1 phase at 31.6 nM; assay type: functional, cell-based; details: Homo sapiens; in short: as §4
# [37] = Cell cycle arrest in KB/HeLa cells by accumulation at G1 phase at 10 nM; assay type: functional, cell-based; details: Homo sapiens; in short: as §4
# [38] = Cell cycle arrest in KB/HeLa cells by accumulation at S phase at 0.1 nM; assay type: functional, cell-based; details: Homo sapiens; in short: as §4
# [39] = Cell cycle arrest in KB/HeLa cells by accumulation at S phase at 0.3 nM; assay type: functional, cell-based; details: Homo sapiens; in short: as §4
# [40] = Cell cycle arrest in KB/HeLa cells by accumulation at G2/M phase at 3.16 nM; assay type: functional, cell-based; details: Homo sapiens
# [41] = Cell cycle arrest in KB/HeLa cells by accumulation at G1 phase at 1 nM; assay type: functional, cell-based; details: Homo sapiens; in short: as §4
# L1210 [42] = test: Antiproliferative activity against L1210 VCR cells by XTT assay after 48 hrs; assay type: functional, cell-based; details: Mus musculus, L1210, 48 h; in short: as §2
# K562 [43] = test: Cell cycle arrest in K562 cells by accumulation at G2/M phase at 0.03 uM; assay type: functional, Homo sapiens; in short: as §1
smiles,measurement,setting,value
COc1cc(/C=C2/c3ccccc3C(=O)c3ccsc32)cc(OC)c1O,Activity,K562 [1],72%
same,IC50,L1210 [2],340 nM
same,Activity,P388 [3],Active
same,Activity,Tubulin (Homo sapiens) [4],0.27 µM
same,Activity,[5],16.2%
same,Activity,[6],8.4%
same,IC50,SF-268,70 nM
same,IC50,cells,130 nM
same,IC50,RKO [7],30 nM
same,Activity,[8],9.8%
same,Activity,Mus musculus [9],83%
same,Activity,[10],26%
same,IC50,[11],50 nM
same,Activity,Mus musculus [12],111%
same,IC50,RKO [13],> 9000 nM
same,IC50,P388 [14],50 nM
same,Activity,[15],65.6%
same,Activity,[16],9.1%
same,Activity,[17],52.2%
same,Activity,[18],8.8%
same,Activity,Tubulin (Homo sapiens) [19],inactive
same,Activity,[20],66.3%
same,Activity,P388 [21],Active
same,EC50,[22],98 nM
same,Activity,Mus musculus [23],106%
same,Activity,[24],9.7%
same,IC50,Tubulin,380 nM
same,IC50,K562 [25],50 nM
same,IC50,P388 [26],220 nM
same,Activity,[27],0.8%
same,Activity,[28],25.9%
same,IC50,NCI-H460,50 nM
same,IC50,SK-OV-3,70 nM
same,Activity,[29],89.5%
same,Activity,[30],26.5%
same,Activity,[31],31.7%
same,Activity,[32],24.5%
same,Activity,[33],8.6%
same,Activity,K562 [34],55%
same,IC50,MDR,170 nM
same,Activity,[35],65.8%
same,Activity,[36],65.4%
same,Activity,[37],64.8%
same,Activity,[38],24.6%
same,Activity,[39],25.3%
same,Activity,[40],9.2%
same,Activity,[41],65.7%
same,IC50,L1210 [42],680 nM
same,Activity,K562 [43],23%
